From PubChem BioAssay
OXTR agonist: human OXTR agonists, primary screen, fluorescence, CHO-OTR cells, Fluo-8 calcium | Oxytocin receptor (Homo sapiens), P30559 | Fluo-8 calcium fluorescence; normalized: DMSO 0%, oxytocin 100% | 0.32% of 320,000 active | activation, % at 3 µM;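 active = activation above the mean of all tested compounds plus 3 SD, cutoff set per screening run, cut at about 20% in these data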;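 also: peak over basal fluorescence ratio from a 100 s FLIPR kinetic read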
V1aR counter: agonists of human V1a receptor, primary screen, counter-screen for OXTR agonist project, fluorescence, CHO-V1R cells; Vasopressin V1a receptor (Homo sapiens), P37288; Fluo-8 calcium fluorescence, agonist mode; 0% DMSO, 100% 3 nM vasopressin; 0.25% of 320,000 active; activation, % at 3 µM;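 active = activation above the mean activation of all tested compounds plus 3 SD, per screening run, cut at about 20% in these data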;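 also: signal is peak over basal fluorescence ratio across a 100 second FLIPR read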
Target sequence (P37288 whole entry, looked up): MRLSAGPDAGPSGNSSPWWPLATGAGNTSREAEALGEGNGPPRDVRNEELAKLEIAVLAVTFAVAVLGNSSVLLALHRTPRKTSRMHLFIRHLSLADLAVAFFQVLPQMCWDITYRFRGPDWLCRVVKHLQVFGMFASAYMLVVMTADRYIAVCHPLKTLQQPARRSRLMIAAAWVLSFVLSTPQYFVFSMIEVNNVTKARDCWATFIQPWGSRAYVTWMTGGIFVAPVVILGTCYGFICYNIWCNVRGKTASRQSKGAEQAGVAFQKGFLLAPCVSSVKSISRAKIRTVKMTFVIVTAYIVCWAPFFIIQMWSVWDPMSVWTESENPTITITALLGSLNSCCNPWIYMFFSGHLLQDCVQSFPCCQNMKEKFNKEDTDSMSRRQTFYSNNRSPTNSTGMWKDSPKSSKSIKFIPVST
TAAR1 ag: human TAAR1 agonists, primary screen, Fluo-8 calcium fluorescence, CHO RD-HGA16 cells; AID 624467, 2012; 0.99% of 360,000 active; activation, % at 3 µM; Trace amine-associated receptor 1 (Homo sapiens), Q96RJ0; vehicle wells 0%, saturating PEA agonist 100%;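 active = activation above the mean activation of all test compounds in the run plus 3 SD, cut at about 38% in these data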
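Signal – calcium-sensitive Fluo-8 signal, excitation 470-495, emission 515-575 nm · System – RD-HGA16 (CHO) cells co-expressing Gα16 and hTAAR1 · Incubation – 17-24 h seeding, 75 min 37 °C dye, 30 min RT · Compound dosing – 3 µM single concentration · Repeats – no replicates (n 1)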
TAAR1 antagonist: human TAAR1 antagonists, primary screen, Fluo-8 calcium fluorescence, CHO RD-HGA16 cells; 1.5% of 360,000 active; inhibition, % at 3 µM; antagonist;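 active = inhibition above a per-plate cutoff, the mean inhibition of test compounds on that plate plus 3 SD, cut at about 49% in these data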
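Test system: CHO RD-HGA16 cells bearing hTAAR1 | Reagent: β-PEA, EC80 | Compound dosing: 3 µM, single point | Schedule: Dye loading 75 min at 37 °C, then 30 min room temperature | Signal: Calcium fluorescence with Fluo-8 | Evaluation: Percent inhibition of PEA-evoked calcium signal, max/basal emission ratio | Control set: DMSO-only wells and EC80 β-PEA-stimulated wells | Repeats: Singlicate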
OXTR potentiator: human OXTR potentiators, primary screen, fluorescence, CHO-OTR cells, Fluo-8 calcium | 0.061% of 320,000 active | activation, % at 3 µM | Oxytocin receptor (Homo sapiens), P30559 | Fluo-8 calcium fluorescence, potentiator mode; 0% = oxytocin EC15, 100% = EC100;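 active = activation above that plate's cutoff, the mean activation of tested compounds plus 3 SD, cut at about 6.6% in these data, passing the limit was not always enough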
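Assay system: CHO cell line stably expressing human OTR | Also added: Oxytocin at about EC15, sub-maximal agonist stimulus | Times: Compound 6 min at room temperature before oxytocin, 100 s read | Measured by: Fluo-8 intracellular calcium fluorescence, ex 470-495, em 515-575 nm | Controls: EC15 oxytocin alone as 0%, 75 nM oxytocin as 100%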
TAAR1 nonsel count: nonselective antagonists in TAAR1 counter-screen cells, counter-screen for hTAAR1 antagonist project, cell-based, fluorescence, calcium. shares compounds with TAAR1 antagonist. counterscreen cell line, antagonist mode. inhibition, % at 3 µM. 77% of 2,400 active. AID 651780, 2012; in the data active = inhibition above about 22%;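 also: CHO-Ga16 host cells stimulated with ATP at an EC80 level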
TAAR1 ant conf: human TAAR1 antagonists, retest of hits, confirmation, cell-based, fluorescence; TAAR1-expressing cells, fluorescence antagonist read-out; shares compounds with TAAR1 antagonist; 40% of 2,400 active; inhibition, % at 3 µM; in the data active = inhibition above about 49%;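 also: CHO-Ga16 host cells challenged with agonist PEA near its EC80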
Ga16 ag counter: calcium activation in Ga16-expressing cells, counter-screen for TAAR1 antagonist project, cell-based, fluorescence; 18% of 2,400 active; agonist counterscreen; shares compounds with TAAR1 antagonist; activation, % at 3 µM; AID 651953, 2012; in the data active = activation above about 12%
TAAR1 ag counter: TAAR1 activation by candidate antagonists – cell-based, fluorescence, counter-screen for TAAR1 antagonist project | 2% of 2,400 active | hTAAR1 cell line, agonist mode | AID 651955, 2012 | shares compounds with TAAR1 antagonist | activation, % at 3 µM; in the data active = activation above about 37%;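 also: CHO cells stably expressing TAAR1 with calcium dye readout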
Hits are given with their value; . = inactive; / = no result given. Compounds with a hit are over-represented: about 2.3% of the library has one in this group of screens.

SMILES	OXTR agonist	V1aR counter	TAAR1 ag	TAAR1 antagonist	OXTR potentiator	TAAR1 nonsel count	TAAR1 ant conf	Ga16 ag counter	TAAR1 ag counter
Cc1nc2scc(-c3ccccc3)c2c(=O)n1N	.	.	.	.	.	/	/	/	/
Cc1cccc(OCc2nc(C#N)c(NCc3ccc4c(c3)OCO4)o2)c1	.	.	.	.	.	/	/	/	/
COc1ccc(CC(=O)Nc2nc(OCCN3CCCC3=O)cnc2-c2cccc(C(F)(F)F)c2)cc1	/	/	.	.	/	/	/	/	/
COc1ccc(S(=O)(=O)N2CCOC2CNC(=O)C(=O)NCCCN(C)C)cc1C (centres undefined)	.	.	.	.	.	/	/	/	/
O=C(CSc1nnc(Cc2cccs2)n1C1CCCCC1)N1CCCc2ccccc21	.	.	.	64	.	36	54	.	.
c1ccc(N(c2ccccc2)c2nc(-n3ccnc3)nc(-n3ccnc3)n2)cc1	.	.	.	104	.	56	96	27	43
N#Cc1ccccc1OCC(=O)NNC(=O)CNC(=O)c1cccc(Br)c1	.	.	.	.	.	/	/	/	/
